{
  "source": "ChEMBL document CHEMBL1140584",
  "about": "“Novel potent organoselenium compounds as cytotoxic agents in prostate cancer cells” (Bioorg Med Chem Lett, 2007)",
  "data": [
    {"test_system": "PC-3", "assay": "Cytotoxicity against human PC3 cells at 2 to 10 uM by MTT assay", "format": "functional, cell-based", "details": "not given", "summary_of_the_method": "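PC-3 cells (ATCC, tumorigenic metastatic prostate cancer) grown in RPMI 1640 with Glutamax, 10% FBS and 1% penicillin–streptomycin. Seeded at 5·10³ cells/well in complete medium and incubated overnight at 37 °C, 5% CO₂ before compound addition. MTT formazan absorbance read at 570 nm. Percentage viable cells relative to untreated controls used to derive IC50.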", "units": {"IC50": "µM"}, "values": [
      {"smiles": "CC[Se]/C(=N\\C(=O)c1ccccc1)NC(=O)c1ccccc1", "IC50": "> 10"},
      {"smiles": "CS/C(=N\\C(=O)c1cccnc1Cl)NC(=O)c1cccnc1Cl", "IC50": "> 10"},
      {"smiles": "C[Se]/C(=N\\C(=O)c1ccc(Cl)nc1)NC(=O)c1ccc(Cl)nc1", "IC50": 9.14},
      {"smiles": "CC(C)[Se]/C(=N\\C(=O)c1ccccc1)NC(=O)c1ccccc1", "IC50": "> 10"},
      {"smiles": "COc1cc(OC)cc(C(=O)/N=C(/NC(=O)c2cc(OC)cc(OC)c2)[Se]C)c1", "IC50": 6.5},
      {"smiles": "CS/C(=N\\C(=O)c1ccccc1)NC(=O)c1ccccc1", "IC50": "> 10"},
      {"smiles": "CS/C(=N\\C(=O)c1ccc(Cl)cc1)NC(=O)c1ccc(Cl)cc1", "IC50": "> 10"},
      {"smiles": "C[Se]/C(=N\\C(=O)c1ccc(Cl)cc1)NC(=O)c1ccc(Cl)cc1", "IC50": 7.6},
      {"smiles": "C[Se]/C(=N\\C(=O)c1ccc(C)cc1)NC(=O)c1ccc(C)cc1", "IC50": 1.85},
      {"smiles": "CC(C)[Se]/C(=N\\C(=O)c1ccc(Cl)cc1)NC(=O)c1ccc(Cl)cc1", "IC50": "> 10"},
      {"smiles": "C[Se]/C(=N\\C(=O)c1ccc([N+](=O)[O-])cc1)NC(=O)c1ccc([N+](=O)[O-])cc1", "IC50": "> 10"},
      {"smiles": "C[Se]/C(=N\\C(=O)c1ccc(C#N)cc1)NC(=O)c1ccc(C#N)cc1", "IC50": "> 10"},
      {"smiles": "CS/C(=N\\C(=O)c1ccc(C)cc1)NC(=O)c1ccc(C)cc1", "IC50": "> 10"},
      {"smiles": "C[Se]/C(=N\\C(=O)c1ccc(C(F)(F)F)cc1)NC(=O)c1ccc(C(F)(F)F)cc1", "IC50": "> 10"},
      {"smiles": "C[Se]/C(=N\\C(=O)c1ccc(C(C)(C)C)cc1)NC(=O)c1ccc(C(C)(C)C)cc1", "IC50": "> 10"},
      {"smiles": "C[Se]/C(=N\\C(=O)c1ccccc1)NC(=O)c1ccccc1", "IC50": 2.5},
      {"smiles": "COc1cc(OC)cc(C(=O)/N=C(/NC(=O)c2cc(OC)cc(OC)c2)[Se]C(C)C)c1", "IC50": "> 10"},
      {"smiles": "C[Se](=O)O", "note": "[METHYLSELENINIC ACID]", "IC50": 8.38}
    ]},
    {"test_system": "not listed separately", "assay": "Toxicity against human RWPE1 cells at 2 to 10 uM by MTT assay", "format": "cell-based, RWPE-1", "details": "read-out: LD50 (the source's name)", "summary_of_the_method": "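Non-tumorigenic human prostate RWPE-1 cells (ATCC) kept in keratinocyte-SFM supplemented with 1% FBS and 1% penicillin–streptomycin. MTT read-out as formazan absorbance at 570 nm. Viability expressed as percentage of untreated control cells and used to derive IC50.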", "units": {"CC50": "µM"}, "values": [
      {"smiles": "C[Se]/C(=N\\C(=O)c1ccc(Cl)nc1)NC(=O)c1ccc(Cl)nc1", "CC50": "> 10"},
      {"smiles": "C[Se]/C(=N\\C(=O)c1ccc(C)cc1)NC(=O)c1ccc(C)cc1", "CC50": "> 10"},
      {"smiles": "C[Se]/C(=N\\C(=O)c1ccccc1)NC(=O)c1ccccc1", "CC50": 4.1}
    ]}
  ]
}
